In ChEMBL document CHEMBL2146400, “Antiophidic solanidane steroidal alkaloids from Solanum campaniforme” (J Nat Prod, 2011) one finds inhibition and Activity data, which are given here for three compounds.

Data set [1] addresses T1, Basic phospholipase A2 homolog BnSP-7 (Bothropoides pauloensis) (UniProt Q9IAT9).
T1 sequence (whole entry): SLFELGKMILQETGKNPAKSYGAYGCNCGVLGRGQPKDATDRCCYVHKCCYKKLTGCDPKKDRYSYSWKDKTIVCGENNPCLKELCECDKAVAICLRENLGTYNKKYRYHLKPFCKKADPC
Put plainly: Inhibition of Phospholipase A2 Asp49 in Bothropoides pauloensis at 1:1 venom to drug ratio incubated up to 40 mins using 4N3OBA substrate by multiwell plate reader method. The following applies: Bothrops pauloensis. Put shortly: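 Whole venom (1 mg/mL), alone or preincubated 1:1 (w:w) with compound, was added to Tris-HCl 0.1 M, Ca2+ 0.01 M, pH 8.0, with 4-nitro-3-octanoyloxybenzoic acid substrate. Mixture was kept at 37 °C up to 40 min, reading A425 every 5 min. V0 came from the absorbance increase after 20 min.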

Data set [2] is described as follows: Fntinecrotizing activity against Bothropoides pauloensis venom-induced hemorrhage in Swiss mouse assessed as reduction in skin necrotic regions at 50 ug preincubated with venom for 30 mins before venom injection measured 2 hrs post dose. The class given is ADME, tissue-based, Skin of body. The following applies: bothrops pauloensis, in vivo.
Data set [3] deals with Bothrops pauloensis. Put plainly: Antihemorrhagic activity against Bothropoides pauloensis venom-induced hemorrhage in Swiss mouse assessed as decrease in hemorrhagic area at 50 ug preincubated with venom for 30 mins before venom injection measured 2 hrs post dose. The class given is functional. Put shortly:
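Mice received 50 μL of 1% DMSO–PBS (pH 7.2) holding 50 μg B. pauloensis venom plus 50 μg alkaloid, preincubated 30 min at 37 °C. Vehicle-only negative controls. Five animals were killed at 2 h, and the inner dorsal skin was photographed. Hemorrhagic area was measured in mm2. Mean ± SEM, ANOVA with Dunnett's test.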

The subject of data set [4] is MDA-MB-435. Put plainly: Antiproliferative activity against human MDA-MB-435 cells. The class given is functional, cell-based.
The test system of data set [5] is HL-60. As to the kind of experiment: Antiproliferative activity against human HL60 cells. The class given is functional, cell-based.
The test system of data set [6] is Bothrops pauloensis. As to the kind of experiment: Antihemorrhagic activity against Bothropoides pauloensis venom-induced hemorrhage in Swiss mouse assessed as reduction in intensity of hemorrhage area at 50 ug preincubated with venom for 30 mins before venom injection measured 2 hrs post dose. The class given is functional. Put shortly: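 Venom (50 μg) was premixed with 50 μg alkaloid in 50 μL 1% DMSO–PBS, pH 7.2, and held 30 min at 37 °C before injection. At 2 h, five mice were killed and the inner dorsal skin was imaged. Intensity I = A × (N − H): A is area in mm2, N and H are mean colour intensity of normal and hemorrhagic skin. ANOVA/Dunnett.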

The test system of data set [7] is SF-295. Put plainly: Antiproliferative activity against human SF295 cells. The class given is functional, cell-based.
Data set [8] concerns Bothrops pauloensis. Put plainly: Antiophidic activity against Bothropoides pauloensis venom-induced myotoxicity in Swiss mouse assessed as creatine kinase level at 50 ug preincubated with venom for 30 mins before venom injection measured 2 to 48 hrs post dose. The class given is functional. Put shortly:
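Injected mixture was 50 μg venom with 50 μg alkaloid in 50 μL 1% DMSO–PBS (pH 7.2), preincubated 30 min at 37 °C; vehicle controls. Retro-orbital blood was taken at 2, 4, 8, 24 and 48 h. Plasma creatine kinase was measured by UV kit, in U/L (1 U = 1 μmol NADH/min at 37 °C). Mean ± SEM.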

Data set [9] concerns HCT-8. As to the kind of experiment: Antiproliferative activity against human HCT8 cells. The class given is functional, cell-based.

Each structure is given as a SMILES string. The source made the active and inactive calls. The calls are words filed in the database; no cut-off is given here.

As for `C[C@H]1C[C@H]2O[C@]23[C@@H](C)[C@H]2[C@H](C[C@H]4[C@@H]5CCC6=CC(=O)C=C[C@]6(C)C5=CC[C@]24C)N3C1`, the inhibition entry in data set [1] was “inactive”. Also, the outcome in data set [2] was Active. The result in data set [3], in [6] and in data set [8] was Active. Also, the outcome in [4], in [5], in [7] and in data set [9] was inactive.

Turning to `Cc1ccc(O)cc1CC[C@@H]1[C@@H](O)CC[C@]2(C)[C@@H]3[C@H](C[C@@H]12)N1C[C@@H](C)C[C@H]2O[C@]21[C@H]3C` (relative stereo), the inhibition result in data set [1] was “inactive”. The outcome in data set [4], in [5], in data set [7] and in [9] was inactive. Moreover, the result in [8] was Active.

As for `C[C@H]1C[C@H]2O[C@]23[C@@H](C)[C@H]2[C@H](C[C@H]4[C@@H]5CCC6=CC(=O)C=C[C@]6(C)[C@H]5CC[C@]24C)N3C1` (relative stereo), the inhibition result in data set [1] was “inactive”. In addition, the outcome in data set [2] was Active. Besides, the result in data set [3], in [6] and in data set [8] was Active. The outcome in data set [4], in [5], in data set [7] and in data set [9] was inactive.
